From PubChem
Cl transport mod: modulators of human KCC2 chloride dependent transport | AID 1456 | KCC2 cells, thallium flux FluoZin-2 fluorescence | 190,000 tested, 2.2% active | B-score of Tl+ flux slope (higher = more flux/activation; lower = inhibition) at 10 µM;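 active means thallium flux slope and its plate-corrected score both differing from the plate sample mean at a set confidence after two filtering rounds, in either direction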;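 further: slope of fluorescence scaled to starting intensity during 10 to 20 s after thallium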
Target sequence (Q9H2X9 whole entry, looked up): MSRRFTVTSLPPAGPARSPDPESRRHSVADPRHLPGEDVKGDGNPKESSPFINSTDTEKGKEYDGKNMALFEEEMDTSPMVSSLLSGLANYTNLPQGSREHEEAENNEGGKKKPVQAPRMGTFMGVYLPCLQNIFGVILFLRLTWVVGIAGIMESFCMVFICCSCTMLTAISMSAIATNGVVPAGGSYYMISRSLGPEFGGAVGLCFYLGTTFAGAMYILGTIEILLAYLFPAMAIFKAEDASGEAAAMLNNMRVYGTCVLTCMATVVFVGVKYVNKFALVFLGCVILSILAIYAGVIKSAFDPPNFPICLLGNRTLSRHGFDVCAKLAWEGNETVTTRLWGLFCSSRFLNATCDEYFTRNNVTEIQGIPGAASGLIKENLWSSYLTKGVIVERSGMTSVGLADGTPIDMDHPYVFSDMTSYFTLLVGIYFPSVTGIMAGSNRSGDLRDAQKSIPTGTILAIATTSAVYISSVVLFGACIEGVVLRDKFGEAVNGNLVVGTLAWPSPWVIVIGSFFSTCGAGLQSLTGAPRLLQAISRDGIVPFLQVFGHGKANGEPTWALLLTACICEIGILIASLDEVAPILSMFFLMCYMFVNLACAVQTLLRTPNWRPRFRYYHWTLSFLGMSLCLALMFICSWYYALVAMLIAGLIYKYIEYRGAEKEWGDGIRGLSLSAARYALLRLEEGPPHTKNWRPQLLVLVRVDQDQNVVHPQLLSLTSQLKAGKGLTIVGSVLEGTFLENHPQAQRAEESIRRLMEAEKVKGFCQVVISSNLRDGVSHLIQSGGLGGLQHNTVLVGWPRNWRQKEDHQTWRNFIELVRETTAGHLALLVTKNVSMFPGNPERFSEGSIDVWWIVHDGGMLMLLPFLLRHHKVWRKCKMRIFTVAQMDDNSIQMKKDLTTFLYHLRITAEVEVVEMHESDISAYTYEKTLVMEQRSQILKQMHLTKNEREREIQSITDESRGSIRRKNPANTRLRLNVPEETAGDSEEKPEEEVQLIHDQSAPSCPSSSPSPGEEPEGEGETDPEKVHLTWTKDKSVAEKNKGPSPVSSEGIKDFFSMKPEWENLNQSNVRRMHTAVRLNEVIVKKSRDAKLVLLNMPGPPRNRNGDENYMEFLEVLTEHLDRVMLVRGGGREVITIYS
KCNK3 inh: human KCNK3 channel inhibition, primary screen; O14649; CHO-KCNK3 thallium flux, FluxOR fluorescence; hits give low values; B-score at 10 µM; 340,000 tested, 0.84% active; AID 602410;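 active means B-score under library mean minus 4 SD, starting fluorescence ratio at most library mean plus 5 SD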;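 further: more negative B-score means stronger inhibition of thallium flux through KCNK3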
hERG protect: compounds protecting human hERG from proarrhythmic drug block; Q12809; CHO-hERG, FluxOR thallium flux, dofetilide IC70 present; activation (rescue from dofetilide block), less the hit threshold, % at 10 µM; 310,000 tested, 0.51% active; AID 1511;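 active means activation above the mean of controls blocked by dofetilide plus 5 SD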;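 further: thallium influx through hERG after potassium depolarization seen as dye fluorescence rise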
KCNQ1 act: human KCNQ1 channel potentiation or activation; P51787; CHO-K1 KCNQ1, thallium flux FluxOR fluorescence; hits give high values; B-score at 10 µM; 310,000 tested, 0.35% active; AID 2648;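 active means fluorescence ratio B-score, a plate-corrected score, at least three library SD, with initial intensity B-score within 5 SD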
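System: CHO-K1 cells stably expressing KCNQ1 / Medium: assay buffer for compound exposure, DMSO matched across wells / Reagent: thallium- and potassium-containing depolarizing buffer / Compound: one concentration, matched DMSO / Incubation: 20 min compound pretreatment at room temperature / Measured by: kinetic FluxOR fluorescence, 10 s baseline plus 110 s post-stimulus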
KCNQ1 block: blocks the human KCNQ1 potassium channel; P51787; CHO-K1 KCNQ1, FluxOR thallium flux fluorescence; hits give high values; B-score at 10 µM; 310,000 tested, 1.3% active; AID 2642;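 active means compounds whose thallium flux B-score, printed positive for inhibition, exceeds three library SD while starting fluorescence stays within three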;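 further: channel opened by potassium depolarization with thallium stimulus after 20 min compound exposure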
KCNK9 inh: inhibitors of human KCNK9 two-pore domain potassium channel. 310,000 tested, 1.2% active. HEK293 KCNK9, FluxOR thallium flux fluorescence; hits give low values. B-score at 10 µM. Q9NPC2;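 active means ratio B-score over 3 SD below the library mean, with starting fluorescence within 5 SD of its mean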;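 further: negative B-score means less thallium flux so channel inhibition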
KCNK9 block conf: confirmation of human KCNK9 potassium channel inhibitors. shares compounds with KCNK9 inh. HEK293 KCNK9 cells, FluxOR thallium flux fluorescence. inhibition, % at 10 µM. 4,900 tested, 43% active;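 active means thallium signal inhibited by more than 5 SD of the compound-free buffer control wells, on both duplicate plates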;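 further: 0% = assay buffer control wells without compound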
Kir2-1 spec: selectivity of KCNK9 modulators against mouse Kir2.1; 4,900 tested, 4% active; shares compounds with KCNK9 inh; Kir2.1 cells, FluxOR thallium flux fluorescence; inhibition, % at 10 µM; AID 492993;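 active means thallium signal drop more than 5 SD beyond the mean of the no-compound control wells, seen in both duplicate plates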;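 further: signal is fluorescence rise after thallium addition divided by baseline fluorescence; plate controls were assay buffer only for no effect and full block by chlorpromazine control for full effect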
KCNK9 uninduced: non-induced cell nonspecific activity of KCNK9 modulators. shares compounds with KCNK9 inh. non-induced KCNK9-HEK293, FluxOR thallium flux. inhibition, % at 10 µM. 4,900 tested, 40% active. AID 492997;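 active means thallium signal drop beyond 5 SD of the untreated control mean, on both duplicate plates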;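 further: plate controls were buffer only IC0 wells for no effect and SID17386958 at its maximal inhibitory level for full effect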
KCNK3 inh conf: confirmation of human KCNK3 two-pore domain potassium channel inhibitors. CHO-KCNK3 thallium flux, FluxOR fluorescence; 0% buffer, 100% carvedilol maximal block. 2,400 tested, 99% active. shares compounds with KCNK3 inh. ratio percent of control, % at 10 µM;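 active means ratio percent of control, averaged over triplicates, above buffer control mean plus 5 SD, cut at about 64% in these data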;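 further: ratio is the fluorescence rise from min to max over baseline after thallium stimulus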
KCNK3 noninduced: counter-screen for KCNK3 inhibitors: effect in non-induced cells | shares compounds with KCNK3 inh | non-induced KCNK3 parental cells, FluxOR thallium flux; hits give low values | thallium flux ratio (lower = more inhibition) at 10 µM | 2,400 tested, 40% active | AID 651747;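 active means thallium flux ratio, averaged over three wells, more than 5 SD below the buffer control mean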;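 further: host cells are CHO cells without KCNK3 induction; ratio is peak minus trough fluorescence over baseline then normalized to buffer controls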
An asterisk follows results filed as active; i = inactive; x = no result shown; ! = not confirmed by another sample. Rows were chosen to be rich in hits. Some 4.1% of all compounds tested hit in one or more screens of this group.

SMILES | Cl transport mod | KCNK3 inh | hERG protect | KCNQ1 act | KCNQ1 block | KCNK9 inh | KCNK9 block conf | Kir2-1 spec | KCNK9 uninduced | KCNK3 inh conf | KCNK3 noninduced
CCN(C(=O)CSc1nc2cc(C(=O)O)ccc2c(=O)n1-c1ccccc1F)C1CCS(=O)(=O)C1 (stereo not drawn) | x | i | x | x | x | x | x | x | x | x | x
Cc1cccc(NC(=O)NNC(=O)c2cc3occc3[nH]2)c1C | x | i | -0.5 | i | i | i | x | x | x | x | x
Cc1ccccc1NC(=O)Cc1c[nH]c2ccccc12 | x | i | -8.1 | i | i | i | x | x | x | x | x
O=c1[nH]c2cc(Cl)c(Br)cc2o1 | x | i | x | x | x | x | x | x | x | x | x
OC(COc1ccccc1)CN1CCC(Cc2ccccc2)CC1 (stereo not drawn) | x | i | -6.3 | i | i | i | x | x | x | x | x
COc1ccc(C(=S)N2CCOCC2)cc1OC(=O)c1ccc([N+](=O)[O-])cc1 | x | i | -4.2 | i | i | i | x | x | x | x | x
CC1CCC(C(C)C)C(OC(=O)Cn2c(-c3ccc(Cl)cc3)[n+](C)c3ccccc32)C1 (stereo not drawn) | 0.962 | -11.2* | -35.5 | i | 10* | -12.2* | 66.5%* | 80.0%* | i | 119.0* | i
COc1ccccc1C(c1nnnn1C(C)(C)C)N1CCN(Cc2ccncc2)CC1 (stereo not drawn) | x | -9.22* | -8.2 | i | i | -18.9* | 76.5%* | i | 33.5%* | 115.7* | i
CCOc1ccccc1NC(=O)C(Sc1nnnn1C)c1ccccc1 (stereo not drawn) | -1.29 | i | -12.4 | i | i | i | x | x | x | x | x
CCOc1ccccc1NC(=O)C(Sc1ccccc1)c1ccccc1 (stereo not drawn) | x | -8.71* | -15.9 | i | i | -8.38* | i | i | 40.0%* | 95.3* | 0.155*
COc1ccccc1C(=O)NCCC(=O)N1CCN(S(=O)(=O)c2ccccc2C(F)(F)F)CC1 | x | i | x | x | x | x | x | x | x | x | x
CCN(C(=O)c1ccco1)c1nc(-c2ccc(OC)cc2)cs1 | x | i | -1.4 | i | i | i | x | x | x | x | x
CCCC(=O)Nc1ccc(Cl)c(NC(=O)C(C)(C)C)c1 | 0.235 | i | -5.2 | i | i | i | x | x | x | x | x
CC(C)=CCC[C@](C)(O[C@@H]1O[C@H](CO[C@@H]2OC[C@@H](O)[C@H](O)[C@H]2O)[C@@H](O)[C@H](O)[C@H]1O)C1CC[C@]2(C)C1[C@H](O)CC1[C@@]3(C)CC[C@H](O[C@@H]4O[C@H](CO)[C@@H](O)[C@H](O)[C@H]4O)C(C)(C)C3CC[C@]12C (stereo partly drawn) | x | i | x | x | x | x | x | x | x | x | x
COc1cccc(NC(=O)Cn2c(=O)n(-c3ccccc3)c(=O)c3sccc32)c1 | -2.8 | i | -7.7 | i | i | i | x | x | x | x | x
COc1ccc2c(c1)CCC1C2CCC2(C)C(O)C(=O)CC12 (stereo not drawn) | x | i | x | x | x | x | x | x | x | x | x
CSc1ccc(/C=N/N2CCN(Cc3ccc(C)cc3C)CC2)cc1 | -0.641 | i | -9.4 | i | i | i | i | i | i | x | x
COc1ccc(CSc2nc(C)cc(C)c2S(C)(=O)=O)cc1 | -2.95 | -10.7* | -4.0 | i | i | -10.9* | 39.5%* | i | 34.0%* | 111.3* | i
Cn1cccc1/C=C1\CCC/C(=C\c2cccn2C)C1=O | i | -12* | -36.2 | i | 14* | -9.56* | 77.5%* | 60.5%* | i | 0.0 | i
COCCn1c(SCCOc2ccccc2)nc2ccccc2c1=O | -0.558 | -9.03* | -11.2 | i | i | -10.7* | 37.5%* | i | 46.5%* | 114.3* | 0.143*
Cc1cccc(OCC(=O)Nc2ccccc2N2CCCCC2)c1 | x | -9.91* | -9.7 | i | i | -9.92* | 77.0%* | i | 47.0%* | 98.3* | i
CCc1ccc(-c2cc(C)no2)cc1S(=O)(=O)N1CCOc2ccccc21 | x | -14.6* | -15.1 | i | i | -12.1* | 37.5%* | i | 41.5%* | 124.7* | 0.138*
CC1CCC(C(C)C)C(OC(=O)Cn2c(-c3ccc(Br)cc3)[n+](C)c3ccccc32)C1 (stereo not drawn) | -0.274 | -15.7* | -31.1 | i | 10* | -13.3*! | 66.0%* | 82.0%* | i | 131.7* | i
Cc1ccccc1OCC(=O)Nc1ccccc1N1CCC(C)CC1 | 0.349 | -10.2* | -8.3 | i | i | -11.9* | 43.5%* | 31.0%* | 38.0%* | 111.0* | i
O=C(Nc1cccc(-c2nnc(-c3ccco3)o2)c1)C(c1ccccc1)c1ccccc1 | -0.114 | -12.8* | -15.1 | i | 10* | -19.8* | 71.5%* | i | 30.0%* | 135.0* | 0.106*
SMILES | Cl transport mod | KCNK3 inh | hERG protect | KCNQ1 act | KCNQ1 block | KCNK9 inh | KCNK9 block conf | Kir2-1 spec | KCNK9 uninduced | KCNK3 inh conf | KCNK3 noninduced
CCc1cc(=O)oc2cc(C)cc(OCC(=O)N3CCC(C(=O)NC(C)C)(c4ccccc4)CC3)c12 | x | -13.5* | -9.9 | i | i | -18.9* | 65.0%* | i | 26.0%* | 100.3* | i
C[C@H](NC(=O)c1ccccc1Cl)C(=O)OC(C(=O)Nc1cc(C(F)(F)F)ccc1Cl)c1ccccc1 (stereo partly drawn) | -0.433 | -11* | -3.0 | i | i | -18.4* | 68.5%* | i | 39.5%* | 108.0* | i
COc1ccc(OC)c(NC(=O)c2cccc(NC(=O)c3ccccc3)c2)c1 | x | -10.7* | -5.0 | i | i | -8.98* | 47.0%* | i | i | 102.3* | i
COc1cccc(CC2(CO)CCCN(Cc3sc(N4CCCC4)nc3Cl)C2)c1 (stereo not drawn) | x | i | -13.0 | i | i | i | i | i | i | x | x
CCn1nc(C(=O)OC(C(=O)c2c[nH]c3ccccc23)c2ccccc2)c2ccccc2c1=O (stereo not drawn) | -0.112 | -9.04* | -20.1 | i | 8* | -11.1* | 32.0%* | i | i | 88.7* | i
O=[N+]([O-])c1ccc(C2CCCC/C2=N/O)c([N+](=O)[O-])c1 (stereo not drawn) | x | i | 0.0 | i | i | i | x | x | x | x | x
Cc1ccc(OCC(=O)c2ccc3c(c2)CCCC3)cc1C | -1.1 | i | -3.5 | i | i | i | i | i | i | x | x
COc1ccccc1OCC(=O)Nc1cccc(-c2nnc(-c3ccco3)o2)c1 | -1.96 | -10.2* | -25.0 | i | i | -8.6* | 31.0%* | i | i | 102.7* | i
COC(=O)c1cc(-c2cc(OC)ccc2OC)nc2c1c(=O)n(C)c(=O)n2Cc1ccccc1 | x | -10.7* | -9.9 | i | i | i | i | i | i | 101.3* | i
